Where “and” joins values, the source holds several entries; their conditions need not be identical. Identical values can stand only once. Marks after values point to notes of the source that are not given here.
How the values were obtained:
[1] = test system: select advanced hematologic malignancies; assay: Preliminary clinical activity by disease-specific response criteria; format: in vivo, Japanese patients
In short: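 Patients aged ≥20 years had refractory, resistant or intolerant MDS, MF, CMML, CML or AML. They took oral test compound once daily at 25, 50 or 100 mg in 28-day cycles, after a lead-in dose on Day −5. Response was judged by disease-specific criteria and summarised with descriptive statistics.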

GLI1 expression [2] = conditions: advanced solid tumors; 80–640 mg; cited from earlier work
[3] = test system: leukemic stem cell (LSC) burden in xenograft models; conditions: cited from earlier work
solid tumors = conditions: glasdegib monotherapy; cited from earlier work
[4] = test system: patients with select advanced myeloid malignancies and solid tumors; conditions: phase I dose-escalation study, United States and Italy; cited from earlier work
hematologic malignancies = conditions: cited from earlier work
[5] = test system: Japanese patients with select advanced hematologic malignancies; assay: Safety: adverse events and dose-limiting toxicities, phase I trial of glasdegib; format: in vivo
In short: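 Once-daily oral dosing at 25, 50 or 100 mg followed a 3 + 3 design. AEs, serious AEs and laboratory tests were monitored until 28 days after the last dose or until drug-related toxicities resolved, graded by NCI CTCAE v4.0. DLT window: Day −5 to Cycle 1 Day 28. DLTs: grade ≥3 nonhematologic toxicity; myelosuppression lasting ≥42 days; grade ≥3 QTc prolongation (≥501 ms).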

[6] = Plasma pharmacokinetics after single and multiple oral doses; format: in vivo, Japanese patients; conditions: for half-life / AUC(0-inf) / Tmax / Vd/F: human, plasma; for C trough: multiple dose, Cycle 1/Day 21; for C trough / CL/F: geometric mean (geometric %CV); for CL/F: single dose
In short: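 Dosing was oral, once daily, at 25, 50 or 100 mg (3 + 3 design), with a single lead-in dose on Day −5. Serial blood was drawn on Day −5 and on Cycle 1 Days 1, 8, 15 and 21, then on Day 1 of later cycles. Plasma drug was assayed by a validated method (LLOQ 3.00 ng/mL). Cmax, Tmax and AUC came from noncompartmental analysis.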

GLI1 expression [7] = assay: GLI1 expression in normal skin biopsies; format: in vivo, Japanese patients; conditions: for Downregulation of GLI1 expression from skin biopsies: steady state (Cycle 1 Day 21 vs screening)
In short: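 Adults with advanced hematologic malignancies received once-daily oral test compound at 25, 50 or 100 mg in 28-day cycles, after a single lead-in dose on Day −5. Normal skin biopsies were taken at screening and on Cycle 1 Day 21. Expression of Hh pathway-regulated genes was measured relative to baseline, matched to PK sampling where possible, and summarised graphically and descriptively.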

SMO = conditions: preclinical studies; cited from earlier work
[8] = 5–600 mg dose range; cited from earlier work

## CN1CC[C@@H](NC(=O)Nc2ccc(C#N)cc2)C[C@@H]1c1nc2ccccc2[nH]1 [glasdegib]
[1]; 25 mg
  AML patients achieving stable disease: 1 patients
  MDS patients achieving stable disease: 1
[1]; 50 mg
  AML patients achieving stable disease: 1 patients
[1]; 100 mg
  MDS patients achieving stable disease: 1
[1]; 100-mg group
  AML patients achieving stable disease: 2 patients
[1]; 100-mg group, 8% of 13
  AML patients with morphological complete remission as best response: 1 patient
[1]; all dose groups, 31%
  AML patients achieving stable disease: Four
GLI1 expression [2]
  Downregulation of GLI1 expression in surrogate tissue: > 80%
[3]; preclinical studies
  Antitumor activity in vivo: significant antitumor activity
[3]; xenograft models
  Leukemic stem cell (LSC) burden: significant reduction
Solid tumors
  Patients with prolonged (≥6 months) stabilization of disease: 13%
  Patients with stable disease: 35%
[4]
  Tolerability: well tolerated
Hematologic malignancies; European and American patients with hematologic malignancies
  Patients with some suggestion of clinical activity: 23 of 47
Hematologic malignancies; phase I dose-escalation study, United States and Italy
  Patients with preliminary clinical activity: approximately half
[5]; 50 mg group
  Permanent discontinuation of treatment due to AE: 3 patients
[5]; 100 mg group
  Permanent discontinuation of treatment due to AE: 1 patient
[5]; 9 of 13 patients with treatment-related AE
  Severity of treatment-emergent, treatment-related AE: 1–3 grade
[5]; 13 patients, 8%
  Leukopenia, grade 4 treatment-emergent AE: 1 n
  Neutropenia, grade 4 treatment-emergent AE: 1 n
  Reduced platelet count, grade 4 treatment-emergent AE: 1 n
  Thrombocytopenia, grade 4 treatment-emergent AE: 1 n
[5]; 13 patients, 15%
  Anemia, grade 3 treatment-emergent all-causality AE: 2 n
  Hypokalemia, grade 3 treatment-emergent all-causality AE: 2 n
  Thrombocytopenia, grade 3 treatment-emergent all-causality AE: 2 n
[5]; 13 patients, 23%, grade 1 muscle cramp, grade 1 dysgeusia, grade 1–3 pyrexia
  Treatment temporarily discontinued or dose reduced due to a treatment-related AE: 3 patients
[5]; 13 patients, 25, 50 and 100 mg q.d., Day −5 to Day 28 of Cycle 1
  First-cycle dose-limiting toxicities (DLT): No DLT were observed
[5]; 50-mg group
  Temporary discontinuations for an all-cause AE: 1 patient
[5]; 100-mg group, 23%
  Temporary discontinuations for an all-cause AE: 3 patients
[5]; N = 13
  Grade 4 or 5 treatment-related adverse events: No grade 4 or 5 treatment‐related adverse events were reported in this study.
  Pyrexia, grade 3 treatment-related: a One patient experienced grade 3 treatment‐related pyrexia.
[5]; N = 13, 25, 50 and 100 mg q.d. oral pooled
  Any adverse event, treatment-emergent all-causality, all grades: 13 (100.0) n (%)
[5]; N = 13, all doses pooled
  Alopecia, all-causality, all grades: 4 (30.8) n (%)
  Alopecia, all-causality, ≥Grade 3: 0 n (%)
  Alopecia, treatment-related, Grade 3: 0 n (%)
  Alopecia, treatment-related, all grades: 4 (30.8) n (%)
  Any adverse event, treatment-emergent all-causality, ≥Grade 3: 7 (53.8) n (%)
  Any adverse event, treatment-emergent treatment-related, all grades: 9 n (%) and 9 (69.2) n (%)
  Any adverse event, treatment-related, Grade 3: 1 (7.7) ^a n (%)
  Blood creatinine phosphokinase increased, all-causality, all grades: 3 (23.1) n (%)
  Blood creatinine phosphokinase increased, all-causality, ≥Grade 3: 0 n (%)
  Blood creatinine phosphokinase increased, treatment-related, Grade 3: 0 n (%)
  Blood creatinine phosphokinase increased, treatment-related, all grades: 3 (23.1) n (%)
  Constipation, all-causality, all grades: 6 (46.2) n (%)
  Constipation, all-causality, ≥Grade 3: 0 n (%)
  Constipation, treatment-related, Grade 3: 0 n (%)
  Constipation, treatment-related, all grades: 3 (23.1) n (%)
  Decreased appetite, all-causality, all grades: 6 (46.2) n (%)
  Decreased appetite, all-causality, ≥Grade 3: 0 n (%)
  Decreased appetite, treatment-related, Grade 3: 0 n (%)
  Decreased appetite, treatment-related, all grades: 4 (30.8) n (%)
  Diarrhea, all-causality, all grades: 3 (23.1) n (%)
  Diarrhea, all-causality, ≥Grade 3: 0 n (%)
  Diarrhea, treatment-related, Grade 3: 0 n (%)
  Diarrhea, treatment-related, all grades: 3 (23.1) n (%)
  Dysgeusia, all-causality, all grades: 9 (69.2) n (%)
  Dysgeusia, all-causality, ≥Grade 3: 0 n (%)
  Dysgeusia, treatment-related, Grade 3: 0 n (%)
  Dysgeusia, treatment-related, all grades: 9 (69.2) n (%)
  Fatigue, all-causality, all grades: 3 (23.1) n (%)
  Fatigue, all-causality, ≥Grade 3: 0 n (%)
  Hypokalemia, all-causality, all grades: 3 (23.1) n (%)
  Hypokalemia, all-causality, ≥Grade 3: 2 (15.4) n (%)
  Muscle spasms, all-causality, all grades: 6 (46.2) n (%)
  Muscle spasms, all-causality, ≥Grade 3: 0 n (%)
  Muscle spasms, treatment-related, Grade 3: 0 n (%)
  Muscle spasms, treatment-related, all grades: 5 (38.5) n (%)
  Pyrexia, all-causality, all grades: 6 (46.2) n (%)
  Pyrexia, all-causality, ≥Grade 3: 1 (7.7) n (%)
  Thrombocytopenia, all-causality, all grades: 3 (23.1) n (%)
  Thrombocytopenia, all-causality, ≥Grade 3: 3 (23.1) n (%)
  Weight decreased, all-causality, all grades: 3 (23.1) n (%)
  Weight decreased, all-causality, ≥Grade 3: 0 n (%)
[5]; dose levels tested (25–100 mg)
  Overall safety and tolerability: safe and well tolerated
[5]; doses up to 100 mg q.d.
  Maximum tolerated dose: not reached
[6]; 25–100 mg
  Dose proportionality of maximum plasma concentration and exposure: broadly dose‐proportional
[6]; oral
  half-life: 1240 ± 462 min
[6]; po, 25 mg
  AUC(0-inf): 3350 ng·h/mL
  Tmax: 2 h
  Vd/F: 165 L
  half-life: 918 min
[6]; po, 50 mg
  AUC(0-inf): 9590 ng·h/mL
  Tmax: 4 h
  Vd/F: 225 L
  half-life: 1820 min
[6]; po, 100 mg
  AUC(0-inf): 13100 ng·h/mL
  Tmax: 2 h
  Vd/F: 184 L
  half-life: 1030 min
[6]; 50 mg q.d.
  C trough: 240 (37) ng/mL
[6]; 100 mg q.d.
  C trough: 343 (35) ng/mL
[6]; 25 mg oral
  CL/F: 7.47 (68) L/h
[6]; 50 mg oral
  CL/F: 5.22 (64) L/h
[6]; 100 mg oral
  CL/F: 7.63 (20) L/h
GLI1 expression [7]; 50 mg group
  Downregulation of GLI1 expression from skin biopsies: > 80%
GLI1 expression [7]; 100 mg group
  Downregulation of GLI1 expression from skin biopsies: > 80%
GLI1 expression [7]; steady state, 25-mg group
  Marked downregulation of GLI1 expression from skin biopsies: not observed
SMO
  Inhibition of SMO in vitro: inhibited SMO in vitro
[8]
  Dose proportionality of pharmacokinetics: dose‐proportional
